# Records with an inconclusive call do not appear. Calls of active or inactive are those of the source.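 Rule for the calls: active = compounds whose fitted half-maximal concentration lies within ten times the top tested dose in every run, with signal falling; inconclusive = runs disagree, or unclear curves such as poor fits; inactive = every run inactive, including rises in signal.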
# Tested on: not listed separately
# Assay: QS-driven bacterial bioluminescence blockers – strain BB721, dry powder, set 3, counter-screen for LuxS inhibitor project, dose response (AID 493103)
# Conditions: Vibrio harveyi BB721 quorum sensing luminescence, 9 h; at 16 µM (top of the series)
# How it was run: (§1)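 System: Vibrio harveyi BB721, constitutive-on quorum-sensing strain. Buffer or medium: AB medium. Timing: 9 h compound exposure, 30 °C.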
row,SMILES,"activity change, negative = inhibition"
1,CNC[C@@H]1Oc2ccc(NC(=O)C3CCCCC3)cc2CC(=O)N([C@@H](C)CO)C[C@H]1C,1.18% (inactive)
2,C[C@@H]1CCCCO[C@@H](CN(C)C(=O)Nc2ccc(C(F)(F)F)cc2)[C@H](C)CN([C@@H](C)CO)C(=O)c2cc(NC(=O)CCC(F)(F)F)ccc2O1,2.01% (inactive)
3,C[C@@H]1CN([C@@H](C)CO)C(=O)Cc2cc(NC(=O)CCCN(C)C)ccc2O[C@H]1CN(C)CC1CCCCC1,13.8% (inactive)
4,O=S(=O)(Nc1ccccn1)c1ccccc1,1.3% (inactive)
5,C[C@H](CO)N1C[C@H](C)[C@@H](CN(C)C(=O)Nc2ccc(C(F)(F)F)cc2)Oc2ccc(NC(=O)Nc3ccc4c(c3)OCO4)cc2C1=O,-10.5% (inactive)
6,C[C@@H]1CN([C@@H](C)CO)C(=O)Cc2cc(NC(=O)CCN3CCOCC3)ccc2O[C@H]1CN(C)C(=O)Nc1ccc(C(F)(F)F)cc1,6.93% (inactive)
7,Cc1ccc(S(=O)(=O)Nc2ccc3c(c2)C(=O)N([C@H](C)CO)C[C@H](C)[C@@H](CN(C)Cc2ccc(C(F)(F)F)cc2)O3)cc1,-2.52% (inactive)
8,C[C@@H]1CN([C@@H](C)CO)C(=O)Cc2cc(NC(=O)CCN3CCOCC3)ccc2O[C@H]1CN(C)C(=O)Nc1ccc(F)cc1,1.22% (inactive)
9,C[C@@H]1CCCCO[C@@H](CN(C)Cc2ccc(C(=O)O)cc2)[C@H](C)CN([C@H](C)CO)C(=O)c2cc(NC(=O)CCCN(C)C)ccc2O1,-5.01% (inactive)
10,C[C@H](CO)N1C[C@H](C)[C@H](CN(C)Cc2ccc(C(=O)O)cc2)Oc2ncc(-c3ccc(C(=O)N(C)C)cc3)cc2C1=O,0.806% (inactive)
11,C[C@@H]1CCCCO[C@@H](CN(C)Cc2ccncc2)[C@H](C)CN([C@H](C)CO)C(=O)c2cc(NC(=O)C3CCCCC3)ccc2O1,-3.87% (inactive)
12,C[C@@H]1CN([C@H](C)CO)C(=O)c2cccc(NC(=O)Nc3ccc(C(F)(F)F)cc3)c2O[C@@H]1CN(C)C(=O)Nc1ccc(C(F)(F)F)cc1,-11.1% (inactive)
13,C[C@@H]1CCCCO[C@@H](CN(C)C(=O)Nc2cccc3ccccc23)[C@H](C)CN([C@H](C)CO)C(=O)c2cc(NC(=O)CCC(F)(F)F)ccc2O1,2% (inactive)
14,C=Cn1c(C(=O)O)ccc1-c1cccs1,-7.12% (inactive)
15,Cc1ccc(S(=O)(=O)Nc2ccc3c(c2)CC(=O)N([C@@H](C)CO)C[C@@H](C)[C@H](CN(C)C(=O)Nc2ccc(F)cc2)O3)cc1,3.81% (inactive)
16,C[C@H]1CN([C@@H](C)CO)C(=O)c2cc(NC(=O)Nc3ccc4c(c3)OCO4)ccc2O[C@@H]1CN(C)C(=O)Nc1ccc(C(F)(F)F)cc1,-0.179% (inactive)

# Tested on: Vibrio harveyi BB721 quorum sensing luminescence, 9 h
# Assay: as above
# Conditions: not given
# How it was run: as §1
row,SMILES,AC50 [µM]
1,O=C1C=C/C(=C/Br)O1,4.47
2,O=S(=O)(Nc1cccnc1)c1ccc(Oc2ccccc2)cc1,1.02
3,C[C@H](CO)N1C[C@H](C)[C@@H](CN(C)Cc2ccc3c(c2)OCO3)Oc2c(NC(=O)NC3CCCCC3)cccc2C1=O,8.89
4,C[C@@H]1CN([C@H](C)CO)C(=O)c2ccccc2-c2ccccc2CO[C@@H]1CN(C)Cc1ccc(Oc2ccccc2)cc1,13.8
5,C=Cn1c(C(=O)O)ccc1-c1ccc(Cl)cc1,16.2
